Only some compounds are listed: those with a hit (about 1.4% of all), similar ones and a draw of the others.
Rin1-Abl PPI inh: inhibitors of Rin1-Abl protein binding, primary screen, biochemical, TR-FRET; Tyrosine-protein kinase ABL1 (Homo sapiens) + Ras and Rab interactor 1 (Homo sapiens), …; inhibition, % at 7.35 µM; 360,000 compounds, 0.4% hits; AID 588664, 2011; in the data active = inhibition above about 5%, passing the limit was not always enough
Tb MetRS inh: T. brucei MetRS inhibitors, primary screen, biochemical, luminescence | methionyl-tRNA synthetase (Trypanosoma brucei brucei) | purified T. brucei MetRS, ATP depletion, Kinase-Glo luminescence | inhibition, % at 11.9 µM | 360,000 compounds, 0.4% hits;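 active = inhibition above a per-plate cutoff of the control wells' mean inhibition plus 3 SD, cut at about 5.5% in these data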
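Material: T. brucei methionyl-tRNA synthetase, purified; reagent: substrates ATP, L-methionine and bulk Escherichia coli tRNA; dosing: 11.9 µM single point; timing: 15 min plus 2 h at 25 °C; detection: luminescence of leftover ATP; evaluation: % inhibition; control set: DMSO-only wells as low control; replicates: singlicate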
ATG4B inhibitor: ATG4B protease inhibitors, primary screen, biochemical, fluorescence, uHTS; Cysteine protease ATG4B (Homo sapiens), Q9Y4P1; ATG4B cleavage of LC3-PLA2, NBD-HPC fluorescence, 1 h; inhibition, % at 8.33 µM; 340,000 compounds, 0.51% hits; AID 504462, 2011; in the data active = inhibition above about 40%
UCH37 DUB inh: inhibitors of human UCH37 deubiquitinase, primary screen, biochemical, Ub-AMC cleavage, fluorescence; Ubiquitin carboxyl-terminal hydrolase isozyme L5 (Homo sapiens), Q9Y5K5; purified proteasome/UCH37; inhibition, % (no concentration beside the values); 330,000 compounds, 0.33% hits; AID 588478, 2011;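 active = mean inhibition over replicate wells above about 20%, limit read from the data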
Target sequence (Q9Y5K5 whole entry, looked up): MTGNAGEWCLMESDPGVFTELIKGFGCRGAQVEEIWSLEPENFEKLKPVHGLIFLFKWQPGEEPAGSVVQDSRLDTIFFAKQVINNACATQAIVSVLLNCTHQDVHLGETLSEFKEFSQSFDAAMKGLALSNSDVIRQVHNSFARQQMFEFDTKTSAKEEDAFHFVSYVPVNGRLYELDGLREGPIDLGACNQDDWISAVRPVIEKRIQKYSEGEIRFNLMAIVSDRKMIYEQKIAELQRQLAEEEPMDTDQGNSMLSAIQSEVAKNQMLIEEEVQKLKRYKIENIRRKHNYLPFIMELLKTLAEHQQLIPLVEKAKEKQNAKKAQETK
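assay system = human UCH37 enzyme supplied as purified proteasome complex | amount = proteasome at 0.15 nM in the dispensed enzyme solution | schedule = 30 min compound-proteasome preincubation then 25 min substrate reaction, room temperature | measured by = fluorescence, ex 355 nm, em 460 nm | benchmarks = no-proteasome wells (full inhibition) and compound-free wells (no inhibition)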
ATG4B conf: ATG4B protease inhibitors, retest, confirmation, biochemical, fluorescence, single concentration. AID 504757, 2011. shares compounds with ATG4B inhibitor. inhibition, % at 8.33 µM. 320 compounds, 92% hits. ATG4B protease fluorescent substrate cleavage assay; in the data active = inhibition above about 39%
PLA2 counter: PLA2 enzyme inhibition, counter-screen for ATG4B inhibitor project, biochemical, single concentration, uHTS hits. shares compounds with ATG4B inhibitor. purified PLA2, NBD-C6-HPC fluorescence, 45 min. inhibition, % at 8.33 µM. 1,600 compounds, 66% hits; in the data active = inhibition above about 50%
Target sequence (P04054 whole entry, looked up): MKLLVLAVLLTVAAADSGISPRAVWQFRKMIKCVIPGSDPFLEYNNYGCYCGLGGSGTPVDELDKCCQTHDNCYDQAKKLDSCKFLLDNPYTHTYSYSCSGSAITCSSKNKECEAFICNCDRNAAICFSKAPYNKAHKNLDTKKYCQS
Hits are given with their value; – = inactive; · = no result given.

SMILES	Rin1-Abl PPI inh	Tb MetRS inh	ATG4B inhibitor	UCH37 DUB inh	PLA2 counter	others
O=C(/C=C/c1cccc(Cl)c1)OCc1cn2cc(Cl)ccc2n1	–	–	–	–	·
COc1cc(C(=O)O)ccc1O	–	–	–	–	·
O=C1C(=O)N(C/C=C/c2ccccc2)c2ccccc21	–	–	49.3	·	54.1
N#CC1=C(N)NC(SCC(=O)O)=C(C#N)C12CCCC2	–	–	–	–	·
CC(C)Oc1ccc(C(CC(=O)NCc2ccco2)c2ccccc2)cc1 (stereo not given)	–	–	43.9	–	–	ATG4B conf=64.7
O=C(c1ccc(Cl)cc1)c1oc2ccccc2c1CS(=O)(=O)c1ccccc1	–	–	43	–	–
Cc1noc(/C=C/c2ccco2)c1S(=O)(=O)N1CCC(C(=O)NC(C)c2ccccc2)CC1 (stereo not given)	–	–	–	–	·
CN(CC(=O)O/N=C(\N)c1ccc(Br)cc1)S(=O)(=O)c1ccccc1	–	–	–	–	·
C#CCOCCOCCOCCNc1nc(N2CCN(C(=O)[C@H](CCCCN)n3cc([C@@H](N)[C@H](C)CC)nn3)CC2)nc(N2CCN(C(=O)[C@H](CCC(=O)O)n3cc([C@@H](N)CCCCN)nn3)CC2)n1	–	–	–	–	·
Cc1ccc(Cl)cc1N1CCN(C(=O)c2ccc(NS(=O)(=O)c3c(C)noc3C)cc2)CC1	–	–	–	–	·
O=C(Nc1ccc2c(c1)CCC2)C1CCN(c2c3c(nc4ncnn24)CCC3)CC1	–	–	–	–	·
CCCCCC/C(C)=C1/SC(=S)NC1=O	–	–	–	–	·
CCOc1ccccc1NC(=O)CN(C)S(=O)(=O)c1ccc(OC)c(C)c1	–	–	–	–	·
COc1cc(/C=C/C(=O)O)cc(S(=O)(=O)Nc2cc(Cl)c(Cl)cc2Cl)c1OC	–	–	41.1	–	–	ATG4B conf=52.1
Cc1ccc(N2C(=O)CN(Cc3sccc3C)C2=S)cc1C	–	–	95	–	94
N#C/C(=N\Nc1ccc([N+](=O)[O-])cc1)C(N)=S	–	–	–	·	·
O=S(=O)(c1ccc(F)cc1)c1nc(-c2ccccc2F)oc1N1CCCCC1	–	–	44	–	–	ATG4B conf=65
CCN(CC)S(=O)(=O)c1cccc(NC(=O)CSc2nc3ccccc3[nH]2)c1	–	–	–	–	·
N#CC1=C(N)OC2=C(C(=O)CC(c3ccco3)C2)C1c1ccc(OCc2c(F)cccc2Cl)cc1 (stereo not given)	–	–	87.1	32.1	89.3
Cc1ccc(C(=O)NC(=S)Nc2ccccc2N2CCCC2)cc1[N+](=O)[O-]	–	–	42	–	–
Cc1ccc2nc(SCC(=O)Nc3cccc(S(=O)(=O)N(C)C)c3)[nH]c2c1	–	–	–	–	·
Cc1cccc(/C=C/c2onc(C)c2S(=O)(=O)N2CCC(C(=O)N3CCCCCC3)CC2)c1	–	–	40.4	–	52.4
O=C(c1ccc(Cl)c(S(=O)(=O)Nc2ccccc2C(=O)N2CCc3ccccc3C2)c1)N1CCc2ccccc2C1	–	–	47.9	–	–	ATG4B conf=62.5
O=C(/C=C/c1ccccc1)c1c[nH]c2ccccc12	–	–	–	–	·
CCN(Cc1ccccc1)C(=O)C1CCN(c2ncnc3c2nc2n3CCCCC2)CC1	–	–	45	–	53
SMILES	Rin1-Abl PPI inh	Tb MetRS inh	ATG4B inhibitor	UCH37 DUB inh	PLA2 counter	others
O=C(NCc1cccc(C(F)(F)F)c1)N1CCN(S(=O)(=O)c2ccccc2F)CC1	–	–	50.8	–	–	ATG4B conf=60.6
COc1cc(CN(C(=O)c2ccco2)c2ccc(C)cc2)ccc1O	–	–	–	–	·
OC(c1ccc(Cl)c(Cl)c1)c1ncc(-c2ccc(C(F)(F)F)cc2)[nH]1 (stereo not given)	–	–	·	·	·
c1coc(CN2CNc3nc4ccccc4n3C2)c1	–	–	–	–	·
O=C(O)c1ccc(CSc2nc3ccccc3c(=O)n2-c2ccccc2)cc1	–	–	40.9	–	58.7
Cc1ccc(-c2nnc(N3CCCCC3)c3ccccc23)cc1S(=O)(=O)N(C)C	–	–	–	–	·
CC(=O)c1ccc(N2CCN(C(=O)CCCn3c(=S)[nH]c4cc5c(cc4c3=O)OCO5)CC2)cc1	–	–	45	–	61
CCCCCC(=O)Nc1ccccc1N1CCN(c2ccccc2)CC1	–	–	41	–	–	ATG4B conf=51
CCO[C@@H]1c2c(ccc3ccc(=O)oc23)OC(C)(C)[C@H]1O	–	–	–	–	·
CCn1c(SCC(=O)Nc2oc(-c3ccccc3)c(-c3ccccc3)c2C#N)nnc1-c1ccco1	–	–	61	–	68
Cn1cc(CCC(=O)N2CCCC(CCC(=O)NCc3ccc(F)c(F)c3)C2)cn1 (stereo not given)	–	–	41.6	–	–
Nc1ccc(C2(c3ccc(N)cc3)OC(=O)c3ccccc32)cc1	–	–	–	–	·
Cc1cc(C)c(C)c(OCCn2ccnc2)c1	–	–	–	–	·
Cc1ccc(N2C(=O)CN(Cc3cccs3)C2=S)cc1C	–	–	58	–	78
O=Cc1cc(N=Nc2ccccc2Cl)ccc1O	–	–	56.4	–	77.5
Cc1ccc(N=C2SC(C(=O)Nc3ccc(OC(F)(F)F)cc3)C(N)=C2C(=O)Nc2c(C)cc(C)cc2C)cc1 (stereo not given)	–	–	61.9	–	61.5
Cc1ccc(S(=O)(=O)NCc2c(Cl)cccc2Oc2ccccc2)cc1	–	–	63.1	–	58.9
CCc1ccc(/C=N/NC(=O)Cc2ccc(OC)c(OC)c2)s1	–	–	–	·	·
Cc1c(Cl)cccc1NC(=S)NCCc1ccc(F)cc1	–	–	70.5	–	77.4
O=C(Nc1ccccc1C(=O)Nc1ccccc1)c1ccccc1Br	–	–	–	–	·
O=C1C(=C(c2ccccc2)c2ccccc2)Nc2ccccc21	–	–	43	–	50
O=C(CCCC(=O)c1ccccc1)NCCc1ccccc1	–	–	–	–	·
CC(=O)N1N=C(c2ccc(NS(C)(=O)=O)cc2)CC1c1ccc2nccnc2c1 (stereo not given)	–	–	–	–	·
N/C(=N/O)c1ccccc1N1CCC(Cc2ccccc2)CC1	–	–	40	·	58
Cc1c(C(=O)N2CCc3ccccc3C2)sc2nc(-c3ccccc3)cn12	–	–	44.9	–	53.0
Cc1noc(C)c1CSc1nc2ccccc2c(=O)n1-c1ccc(Cl)cc1	–	–	70.6	–	70.3

High-throughput results from PubChem BioAssay.
